FXIIa mix inh: factor XIIa (human) inhibition, mixture screen. P00748. AID 684. purified FXIIa, fluorogenic substrate, pooled mixtures. actives 0.2% (n = 62,000). inhibition, % at 5 µM;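 further: 0% = enzyme without compound and 100% = no enzyme blank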
HePTP inhibitor: blocks human HePTP tyrosine phosphatase; P35236; actives 0.64% (n = 110,000); recombinant HePTP phosphatase activity, OD absorbance; inhibition, % at 20 µM; AID 521; in the data active means inhibition above about 50%;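 further: plate controls were vehicle for no effect and reference inhibitor for full effect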
Target sequence (P35236 whole entry, looked up): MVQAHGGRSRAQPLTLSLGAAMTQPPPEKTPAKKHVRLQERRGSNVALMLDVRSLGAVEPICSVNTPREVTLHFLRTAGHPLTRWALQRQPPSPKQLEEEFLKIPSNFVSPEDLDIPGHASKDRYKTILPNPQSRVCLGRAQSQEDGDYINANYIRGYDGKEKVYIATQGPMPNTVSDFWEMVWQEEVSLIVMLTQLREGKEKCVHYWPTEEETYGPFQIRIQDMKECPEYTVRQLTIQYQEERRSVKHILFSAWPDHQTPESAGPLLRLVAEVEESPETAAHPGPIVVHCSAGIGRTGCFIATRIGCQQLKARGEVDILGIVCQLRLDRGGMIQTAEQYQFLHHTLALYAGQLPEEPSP
AP complement: alternative pathway complement inhibition, orthogonal assay; inhibition, % at 5 µM; AID 1235; Human serum alternative complement pathway, LPS-coated ELISA, C3 deposition; tested in compound mixtures; actives 0.08% (n = 62,000);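 active means inhibition above 30% in each of the two pooled mixtures holding the compound, so the lower value exceeds 30%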;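 further: 0% = serum in Mg-EGTA without compound and 100% = EDTA serum blank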
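Medium: diluted human serum in Mg2+-EGTA GVB++. Assay system: human serum complement alternative pathway, C3 deposition onto LPS. Also added: Plate-bound LPS. Technique: Anti-C3 ELISA, OD 450 nm. Measure: percent inhibition. Incubation: 1 h at 37 °C. Dosing: 5 µM each compound, pools of ten, 50 µM per pool.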
FXIa inh mix: inhibitors of human coagulation factor XIa, pooled mixtures. actives 0.19% (n = 62,000). P03951. inhibition, % at 5 µM. purified FXIa, fluorogenic substrate;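 further: each value is inhibition by a whole ten-compound pool holding the compound; 0% = enzyme with no mixture and 100% = wells lacking enzyme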
BAP1 inh: inhibitors of human BAP1 deubiquitinase | AID 436 | recombinant BAP1, Ub-AMC hydrolysis fluorescence kinetic; hits give low values | actives 0.48% (n = 72,000) | calls only at 20 µM | Q92560;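 active means activity remaining at or below 50% of control, provided the compound also passes the data quality filters; inactive means the rest, including low values that fail the filters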;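 further: 100% = DMSO wells rate and 0% = substrate alone blank rate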
The depositor's hits bear a star; i = inactive; x = no result given; + = active, no number; ! = a repeat was not active. This is a sample that favours compounds with a hit; in the whole collection about 1% have one here. Unless noted, no stated cut-off is given here; in the data, active means inhibition above about 20% (passing the limit was not always enough); inactive means the rest.

SMILES | FXIIa mix inh | HePTP inhibitor | AP complement | FXIa inh mix | BAP1 inh
C=CCn1c(SCC(=O)NCc2ccc3c(c2)OCO3)nnc1C1COc2ccccc2O1 (stereo unspecified) | 13 | -3 | 7 | 33* | i
c1cnc(N2CCN(c3ncnc4c3oc3ccccc34)CC2)nc1 | -17 | 5 | 22 | 7 | i
CCOC(=O)c1ccc(NC(=O)C(Cl)(Cl)Cl)cc1 | x | 0 | x | x | x
O=C1OC(c2ccccc2)=C/C1=C/c1ccc(-c2ccc([N+](=O)[O-])cc2Br)o1 | x | 104* | x | x | x
O=C(O)CCCCCN1C(=O)C(=O)/C(=C(/O)c2ccc([N+](=O)[O-])cc2)C1c1ccc(Cl)cc1 (stereo unspecified) | x | 6 | x | x | x
CCOC(=O)CSc1nnc(-c2cccc(OC)c2)n1-c1ccccc1 | x | 94* | x | x | x
COc1ccc(CN(C(=O)c2ccco2)C2CC(C)N(C)CC2C)cc1 (stereo unspecified) | 2 | 102*! | 8 | -34 | i
CC1=C(C(=O)OCC(C)C)C(c2ccc(N(C)C)cc2)NC(=O)N1 (stereo unspecified) | x | x | x | x | i
O=c1c2c3c(sc2n2c(=S)[nH]nc2n1-c1ccccc1)CCCC3 | x | 8 | x | x | x
O=C1C(Cl)=C(N2CCCCC2)C(=O)N1c1ccccc1Cl | 5 | 9 | 2 | 22* | i
O=C(Cn1nnc(-c2ccccc2NC(=O)C2CC2)n1)NC1CCCCC1 | 7 | 7 | 7 | 6 | i
O=C(c1ccc([N+](=O)[O-])cc1)n1c2c(c3ccccc31)CCCC2 | x | 104* | x | x | x
CC1=C(C(=O)OCC(C)C)C(c2ccc(Br)cc2)NC(=O)N1 (stereo unspecified) | x | 60* | x | x | i
Cc1sc(NC(=O)c2cc(Cl)ccc2Cl)c(C#N)c1C | x | 103* | x | x | x
CCNc1nc(NC(C)C)nc(OCCNS(=O)(=O)c2cc(C)ccc2C)n1 | 2 | 0 | 32* | 5 | i
O=C(O)c1cccc2c(=O)oc3ccccc3c12 | x | 2 | x | x | x
Cc1ccc2oc(-c3cc(NC(=O)/C=C/c4cccc([N+](=O)[O-])c4)ccc3O)nc2c1 | x | -3 | x | x | x
CSc1cccc(NS(=O)(=O)c2ccc(F)cc2)c1 | 19 | 2 | 34* | 2 | i
COc1ccc(-c2nnn(CC(=O)c3ccc4c(c3)OCCO4)n2)cc1OC | 3 | 8 | 0 | 20* | i
COC(=O)c1c(N)sc(C(=O)Nc2ccccc2OC)c1C | x | 66* | x | x | x
CC(=O)Nc1cc(-c2ccc(C)cc2)nn1Cc1ccccc1 | x | 104* | x | x | x
CCOC(=O)c1cc(NC(=O)Nc2ccc(OC)c(OC)c2)c(C)nc1C | 9 | 12 | 2 | 29* | i
O=C(O)c1ccccc1N1C(=O)c2ccc(Oc3cccc([N+](=O)[O-])c3)cc2C1=O | x | x | x | x | i
Cc1cc([N+](=O)[O-])ccc1N[C@@H]1C[C@H](O)[C@@H](CO)O1 | x | 0 | x | x | x
CCOC(=O)c1ccc(-c2ccc(/C=C3\C(=O)NC(=O)C(C#N)=C3C)o2)cc1 | x | -15 | x | x | x
SMILES | FXIIa mix inh | HePTP inhibitor | AP complement | FXIa inh mix | BAP1 inh
CC(=O)Nc1ccc(NC(=O)CSc2nc3ccccc3o2)cc1 | x | 0 | x | x | x
CCOc1ccc2c(c1)C(C)=CC(C)(C)N2C(=O)CN1C(=O)c2ccccc2C1=O | x | 6 | x | x | x
COc1ccc(CCN2C(=O)CC(N3CCN(c4ccccn4)CC3)C2=O)cc1OC (stereo unspecified) | 39 | 8 | 33* | 6 | i
CC(NC(=O)c1ccccc1NC(=O)c1ccco1)c1ccccc1 (stereo unspecified) | 7 | 6 | 5 | 24* | i
Cc1ccc(-n2[nH]c(=O)c(/C=C3\C=Nc4ccccc43)c2O)cc1 | x | 94* | x | x | x
CCN1C(=O)/C(=C\c2ccc(-c3ccc([N+](=O)[O-])cc3Br)o2)SC1=S | x | -8 | x | x | x
CCCC(=Nc1cccc([N+](=O)[O-])c1)C1=C(O)CC(C)(C)CC1=O | x | 61* | x | x | x
O=C(CSc1nc2c(c(=O)n1-c1ccc(Cl)cc1)SCC2)N1CCOCC1 | 12 | 4 | 6 | 7 | i
CC(=O)NC1=NC(=O)/C(=C/c2cc(C)n(-c3cccc(C(=O)O)c3)c2C)S1 | x | 101* | x | x | x
CCOC(=O)c1ccc(N2NC(=O)/C(=C/c3ccc(-c4ccc(Cl)c(C(=O)O)c4)o3)C2=O)cc1 | x | 51* | x | x | x
COC(=O)c1c(NC(=O)c2cccc(F)c2)sc(C)c1C | x | -6 | x | x | x
COc1ccccc1N1C(=O)C2C3C=CC(C3)C2C1=O (stereo unspecified) | 21* | -2 | 2 | 1 | i
COc1ccccc1CNC(=O)c1cnc2sccn2c1=O | 2 | 0 | 5 | -2 | i
CCOc1ccc(-n2c(C)cc(C=O)c2C)cc1 | x | 9 | x | x | x
CC(/C=C/c1ccccc1)=N\N=C1\NC(=O)C(Cc2ccccc2)S1 (stereo unspecified) | x | 104* | x | x | x
C=CCc1ccccc1OCCOc1cccc(/C=C2/SC(=S)N(C)C2=O)c1 | x | -7 | x | x | x
CCN1CCc2c(sc(NC(=O)Nc3ccc(Cl)cc3)c2C(N)=O)C1 | x | 101* | x | x | x
O=C(NCc1ccccc1)c1ccc(C#Cc2ccccc2)cc1 | x | -10 | x | x | x
O=C(COc1cccc(Cl)c1)N/N=C/c1c(Br)cc(Br)c(O)c1Br | x | 2 | x | x | x
CC(C)(C)Sc1nc(O)cc(=O)[nH]1 | 5 | 2 | 34* | -1 | i
COC(=O)c1cc2c(=O)n3ccccc3nc2n(C)c1=N | 0 | 11 | 32* | -74 | x
COC(=O)C1=C(C)NC(=S)NC1c1ccc(OCc2ccccc2)cc1 (stereo unspecified) | x | x | x | x | i
COc1cccc(C(=O)NC(NC(=S)Nc2cc(OC)ccc2OC)C(Cl)(Cl)Cl)c1 (stereo unspecified) | x | -2 | x | x | x
O=C(CSc1nc2ccccc2n1Cc1ccccc1)N/N=C/c1ccc([N+](=O)[O-])cc1 | x | 86* | x | x | x
CCCc1[nH]nc2c1C(c1cn[nH]c1-c1ccc(F)cc1)C(C#N)=C(N)O2 (stereo unspecified) | 1 | 11 | 1 | 21* | i
SMILES | FXIIa mix inh | HePTP inhibitor | AP complement | FXIa inh mix | BAP1 inh
Cc1cc(N/C=C/C(=O)c2cccc3ccccc23)no1 | x | -4 | x | x | i
COc1ccc(N2CCN(Cc3cc(=O)oc4c3ccc3ccccc34)CC2)cc1 | 3 | 0 | 22 | 6 | +
O=C(C1CN(S(=O)(=O)c2ccccc2)CCN1S(=O)(=O)c1ccccc1)N1CCCCCC1 (stereo unspecified) | 5 | 50*! | 1 | 3 | x
O=c1[nH]ncc2c3ccccc3n(Cc3ccccc3)c12 | 27 | 0 | -3 | 5 | i
Cc1nn(-c2ccccc2)c(C)c1Sc1ccc(Cl)cc1 | x | 104* | x | x | x
N#CC(C#N)=NNc1ccc(O)c(C(=O)O)c1 | x | 69* | x | x | x
Cc1ccccc1NC1CC(C)N(C(=O)c2ccccc2)c2c(C)cccc21 (stereo unspecified) | x | 103* | x | x | x
CC(=O)NC1=NC(=O)/C(=C\c2ccc(C)o2)S1 | x | 3 | x | x | x
O=C1/C(=C/c2cn(-c3ccccc3)nc2-c2ccco2)SC(=S)N1C1CCS(=O)(=O)C1 (stereo unspecified) | x | 66* | x | x | x
O=C(NC(NC(=S)Nc1ccc(Cl)c(Cl)c1)C(Cl)(Cl)Cl)c1cccc([N+](=O)[O-])c1 (stereo unspecified) | x | 104* | x | x | x
CC1(C)CC(=O)C2=C(C1)NC1=C(C(=O)CC(C)(C)C1)C2c1c(Cl)cccc1Cl | x | 6 | x | x | x
COC(=O)c1ccc(C(=O)OC)c(NC(=O)Cc2ccc(Cl)cc2)c1 | x | 8 | x | x | x
CC(=O)Nc1ccc(-c2nc(-c3ccccc3)c3cc(NC(C)=O)ccc3n2)cc1 | x | -25 | x | x | x
CCc1ccc(CN2CCN(C(=O)c3cccc(OC)c3)CC2)cc1 | x | 5 | x | x | x

Compound activity as filed in PubChem BioAssay.
